This is a sample that favours compounds with a hit; in the whole collection about 4.2% have one here.
hERG protect – compounds protecting human hERG from proarrhythmic drug block. Q12809. CHO-hERG, FluxOR thallium flux, dofetilide IC70 present. activation (rescue from dofetilide block), less the hit threshold, % at 10 µM. hit rate 0.51% among 310,000;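 active = activation above the mean of controls blocked by dofetilide plus 5 SD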;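 note: thallium influx through hERG after potassium depolarization seen as dye fluorescence rise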
Cl transport mod – modulators of human KCC2 chloride dependent transport | KCC2 cells, thallium flux FluoZin-2 fluorescence | hit rate 2.2% among 190,000 | Q9H2X9 | B-score of Tl+ flux slope (higher = more flux/activation; lower = inhibition) at 10 µM | AID 1456;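 active = thallium flux slope and its plate-corrected score both differing from the plate sample mean at a set confidence after two filtering rounds, in either direction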;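 note: slope of fluorescence scaled to starting intensity during 10 to 20 s after thallium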
Target sequence (Q9H2X9 whole entry, looked up): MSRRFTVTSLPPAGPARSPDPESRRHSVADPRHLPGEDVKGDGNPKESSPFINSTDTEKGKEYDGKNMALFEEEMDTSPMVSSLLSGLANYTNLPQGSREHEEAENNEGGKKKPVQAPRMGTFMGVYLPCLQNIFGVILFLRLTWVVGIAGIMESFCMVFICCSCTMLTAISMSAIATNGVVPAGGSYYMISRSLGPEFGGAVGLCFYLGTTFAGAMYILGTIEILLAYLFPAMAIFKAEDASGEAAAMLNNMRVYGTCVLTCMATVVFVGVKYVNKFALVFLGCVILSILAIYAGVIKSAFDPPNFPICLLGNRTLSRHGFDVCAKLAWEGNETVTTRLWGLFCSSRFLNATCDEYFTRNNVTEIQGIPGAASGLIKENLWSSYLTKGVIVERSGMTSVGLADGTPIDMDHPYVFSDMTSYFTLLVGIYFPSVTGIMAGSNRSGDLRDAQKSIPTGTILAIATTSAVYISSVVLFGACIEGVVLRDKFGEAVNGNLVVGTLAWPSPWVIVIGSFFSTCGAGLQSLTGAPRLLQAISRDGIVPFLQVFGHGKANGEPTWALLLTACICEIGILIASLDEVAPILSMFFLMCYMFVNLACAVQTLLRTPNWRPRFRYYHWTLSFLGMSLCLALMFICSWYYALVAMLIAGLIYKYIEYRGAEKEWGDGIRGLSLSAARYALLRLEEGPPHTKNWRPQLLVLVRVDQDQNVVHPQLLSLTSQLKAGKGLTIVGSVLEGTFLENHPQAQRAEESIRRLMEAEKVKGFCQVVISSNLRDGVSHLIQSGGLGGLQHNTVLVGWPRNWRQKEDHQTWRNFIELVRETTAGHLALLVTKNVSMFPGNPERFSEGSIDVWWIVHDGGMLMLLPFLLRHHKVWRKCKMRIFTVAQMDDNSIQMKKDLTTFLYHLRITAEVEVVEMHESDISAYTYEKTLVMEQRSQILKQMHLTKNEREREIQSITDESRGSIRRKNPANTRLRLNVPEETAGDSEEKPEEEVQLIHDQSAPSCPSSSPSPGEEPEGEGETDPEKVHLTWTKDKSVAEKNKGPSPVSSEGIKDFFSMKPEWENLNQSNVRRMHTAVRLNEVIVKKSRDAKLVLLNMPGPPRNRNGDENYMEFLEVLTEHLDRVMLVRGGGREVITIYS
KCNQ1 block – inhibitors of human KCNQ1 potassium channel; P51787; CHO-K1 KCNQ1, FluxOR thallium flux fluorescence; hits give high values; B-score at 10 µM; hit rate 1.3% among 310,000;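 active = compounds whose thallium flux B-score, printed positive for inhibition, exceeds three library SD while starting fluorescence stays within three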;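 note: channel opened by potassium depolarization with thallium stimulus after 20 min compound exposure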
KCNQ1 act – potentiates or activates the human KCNQ1 potassium channel | B-score at 10 µM | CHO-K1 KCNQ1, thallium flux FluxOR fluorescence; hits give high values | AID 2648 | P51787 | hit rate 0.35% among 310,000;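 active = fluorescence ratio B-score, a plate-corrected score, at least three library SD, with initial intensity B-score within 5 SD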
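Schedule – 37 °C overnight plating, 90-min dark dye load, 20-min compound pretreatment · System – stable KCNQ1 CHO-K1 line · Probe or stimulus – thallium- and potassium-containing depolarizing buffer · Measured by – kinetic FluxOR fluorescence, 10 s baseline plus 110 s post-stimulus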
AI-2 QS mod – Vibrio harveyi AI-2 quorum sensing modulation. hit rate 0.4% among 300,000. Vibrio harveyi JMH597 AI-2 luminescence/OD600 ratio, 9 h; hits give low values; strain lacks LuxN and CqsS sensors; 0 = neutral-control median. activity change, % at 7.5 µM. AID 2094; in the data active = activity change below about -75%, passing the limit was not always enough;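 note: luminescence divided by OD600 gain over 9 h not by final OD600 alone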
Mot1-301 SUMO – inhibitors of SUMOylation pathway: yeast Mot1-301 growth rescue; S. cerevisiae Mot1-301 growth rescue, ATP luminescence, 38.5C; percent above DMSO median, 100 means doubled; growth rescue, % at 18.8 µM; hit rate 1% among 320,000; AID 2716;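 active = every valid replicate shows activation above 250% relative to neutral control wells; inactive = the rest, any valid replicate at or below 250%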;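 note: OY570 slx delta 5 strain wells were the positive control but not used for scaling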
Mot1 SUMO dose – yeast SUMO pathway inhibition in dose response | shares compounds with Mot1-301 SUMO | S. cerevisiae Mot1-301 galactose growth, ATP luminescence, 24 h; -100 = growth of slx-deleted rescue strain | growth activity, percent, % at 42 µM | 2,300 tested, under 10 active | AID 493004;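 active = Signal drops as the depositor expects, and the fitted half-maximal dose is no more than ten times the top valid tested dose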;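 note: more negative values mean stronger growth rescue toward the control strain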
Starred values were filed as active, the others as inactive; i = inactive; x = no result given; + = active, no number.

SMILES	hERG protect	Cl transport mod	KCNQ1 block	KCNQ1 act	AI-2 QS mod	Mot1-301 SUMO	Mot1 SUMO dose
COc1cccc(Cn2cnc3c(NS(=O)(=O)c4cccc(Cl)c4Cl)c(C)c(C)cc32)c1	-14	x	i	i	40	411*	-1
CN(C)c1ccc2nc3ccc(=[N+](C)C)cc-3sc2c1	-2	-2.2	i	i	-47	557*	-2
CCOC(=O)N1CCN(C(=O)/C(=C/c2cccc3ccccc23)NC(=O)c2ccc(OC)c(OC)c2)CC1	-12	0.16	i	i	8	-2	x
O=C(O)c1ccc(Cl)c(NCc2cccs2)c1	-6	x	i	i	36	560*	0
O=S(=O)(NCc1ccc(F)cc1)c1ccccc1Br	x	x	x	x	x	-7	x
O=C(NCc1ccc(F)cc1F)Nc1cnccc1C(F)(F)F	-5	x	i	i	25	-18	x
CCc1noc(C)c1C(=O)N1CCN(S(=O)(=O)c2ccc(C)cc2)CC1	-15	x	i	i	8	-6	x
CC1CCN(C(=O)c2[nH]cnc2C(=O)NCC(=O)OCc2ccccc2)CC1	-11	x	i	i	20	790*	0
S=C(Nc1ccc(Oc2ccccc2)cc1)NC1CCCC1	-5	-1.7	i	i	7	40	x
Cc1ccc(S(=O)(=O)Oc2ccccc2N2C(=O)C3CC=CCC3C2=O)cc1 (stereo not given)	-10	0.38	i	i	-9	+	-1
CN(C(=O)C1CCCO1)c1nnc(-c2cnccn2)s1 (stereo not given)	-1	0.025	i	i	11	519*	0
COc1ccc(NC(=O)c2ccc(-c3csc(C)n3)cc2)cc1	-4	x	i	i	33	796*	0
Cc1ccccc1N1CCN(C2CCCN(C(=O)CCn3cnnn3)C2)CC1 (stereo not given)	-2	x	i	i	8	-7	x
Cc1ccc(SCCNC(=O)CN2C(=O)c3ccccc3S2(=O)=O)cc1	-7	-3.3	i	i	-44	398*	0
CCCC(=O)Nc1ccc(S(=O)(=O)N2CCCC2)cc1	-3	0.56	i	i	-13	-13	x
Cc1ccc(NC(=O)CSCC(=O)Nc2ccccc2N2CCCC2)cc1	-6	x	i	i	9	421*	0
CCC(=O)N1CCN(c2ccccc2NC(=O)c2cccc(C)c2)CC1	-9	-0.057	i	i	40	-2	x
COC(=O)c1c(NC(=O)Cc2ccccc2)sc(C)c1C	-5	-0.49	i	i	1	1	x
O=C(NC(=S)N(CCO)Cc1ccccc1)c1ccc(F)cc1Cl	-4	x	i	i	14	0	x
Cc1ccc(N=C2NC(=O)/C(=C/C=C/c3ccco3)S2)cc1	-5	-0.049	i	i	-23	12	x
Cc1ccc(-c2nc(-c3cccnc3)sc2CC(=O)O)cc1	-9	-0.76	i	i	24	885*	0
COc1cc(/C=N/NC(=O)c2cccc([N+](=O)[O-])c2)ccc1O	-17	0.79	i	i	10	+	0
C=C(C)COc1ccc(-c2n[nH]c(C)c2-c2ccc(OC)c(OC)c2)c(O)c1	-11	-0.45	i	i	17	2	x
Cc1cc(C)cc(N2C(=O)CC(Sc3ncn[nH]3)C2=O)c1 (stereo not given)	-4	0.27	i	i	15	452*	-2
CCN(CC(=O)Nc1ccccc1OC)C(=O)c1cc(S(=O)(=O)N2CCCCCC2)ccc1OC	-19	x	i	i	17	3	x
CCOc1ccccc1CNC(=O)c1ccc(NC(=O)C2=C(C)OCCS2)cc1	-11	x	i	i	10	-4	x

Screens from PubChem.
